In test [1] the test system is NCI-H1299. The test can be described thus: Induction of apoptosis in human H1299 cells assessed as increase in Bim level at 0.25 to 1 uM after 24 hrs by Western blot analysis. The class given is functional, cell-based. A digest of the protocol:
(§1)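 A549 or H1299 cells exposed to the indicated concentrations for 24 h. Protein extracts then immunoblotted for apoptosis-pathway proteins (Bcl2, Bim, cleaved caspase 3).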
Background: A western blot detects proteins with antibodies after separation by electrophoresis.

In test [2] the target is Mitogen-activated protein kinase 8 (Homo sapiens) (UniProt P45983). The test can be described thus: Inhibition of recombinant full-length human JNK1alpha1 at 1 uM using ATF2 as substrate measured after 40 mins in presence of [gamma33P]ATP by scintillation counting method relative to control.
Sequence of Mitogen-activated protein kinase 8 (Homo sapiens) (P45983 whole entry): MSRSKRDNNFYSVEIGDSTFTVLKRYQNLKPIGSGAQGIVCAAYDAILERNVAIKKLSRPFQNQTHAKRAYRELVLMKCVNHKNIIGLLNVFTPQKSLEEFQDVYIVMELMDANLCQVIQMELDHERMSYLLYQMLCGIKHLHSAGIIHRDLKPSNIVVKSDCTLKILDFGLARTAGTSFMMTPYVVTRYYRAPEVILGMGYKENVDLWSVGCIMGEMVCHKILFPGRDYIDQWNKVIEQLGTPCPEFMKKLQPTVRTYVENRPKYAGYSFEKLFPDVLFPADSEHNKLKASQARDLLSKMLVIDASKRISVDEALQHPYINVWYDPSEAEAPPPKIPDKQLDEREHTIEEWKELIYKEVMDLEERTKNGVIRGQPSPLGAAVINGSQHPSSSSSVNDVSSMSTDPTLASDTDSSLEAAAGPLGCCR
Test [3] has as its system NCI-H1299. The test can be described thus: Induction of apoptosis in human H1299 cells assessed as viable cells at 0.25 uM after 48 hrs by AnnexinV-FITC/PI staining-based flow cytometric analysis (reference value: 97.1%). The format is functional. The note with it: NCI-H1299, 48 h, read-out: Activity.
Test [4] relates to NCI-H1299. The test can be described thus: Induction of apoptosis in human H1299 cells assessed as activation of caspase 3 at 0.25 to 1 uM after 24 hrs by Western blot analysis. The format is functional, cell-based. Summed up:
as §1

Test [5] has as its target DNA-dependent protein kinase catalytic subunit (Homo sapiens) (UniProt P78527). The test can be described thus: Inhibition of recombinant full-length human DNA-PK at 1 uM using GST-cMyc-p53 as substrate measured after 40 mins by fluorescence assay relative to control.
The target of test [6] is Serine/threonine-protein kinase 3 (Homo sapiens) (UniProt Q13188). The test can be described thus: Inhibition of recombinant human MST2 (2 to end residues) at 1 uM using myelin basic protein as substrate measured after 40 mins in presence of [gamma33P]ATP by scintillation counting method relative to control.
Sequence of Serine/threonine-protein kinase 3 (Homo sapiens) (Q13188 whole entry): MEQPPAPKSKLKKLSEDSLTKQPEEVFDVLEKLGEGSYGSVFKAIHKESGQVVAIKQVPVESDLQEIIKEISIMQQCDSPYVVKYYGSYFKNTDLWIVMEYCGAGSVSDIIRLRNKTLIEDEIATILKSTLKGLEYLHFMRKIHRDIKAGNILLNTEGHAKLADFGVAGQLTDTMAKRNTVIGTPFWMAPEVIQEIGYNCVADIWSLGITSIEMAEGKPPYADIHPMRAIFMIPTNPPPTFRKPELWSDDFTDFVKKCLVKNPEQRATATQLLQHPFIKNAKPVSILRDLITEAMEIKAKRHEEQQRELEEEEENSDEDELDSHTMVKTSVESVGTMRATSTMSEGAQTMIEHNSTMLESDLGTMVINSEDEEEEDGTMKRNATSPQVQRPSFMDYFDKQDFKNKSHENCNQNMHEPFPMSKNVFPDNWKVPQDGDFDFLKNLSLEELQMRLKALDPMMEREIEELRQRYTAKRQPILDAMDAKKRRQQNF
Another test has as its system A549. The test can be described thus: Inhibition of colony formation in human A549 cells after 12 days by crystal violet staining based assay. The format is functional, cell-based. Summed up: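 Cells exposed to compound, then washed, trypsinized and reseeded at 300 cells per well in 6-well plates. Colonies grew 10-14 days (legend: 12 days), were fixed in methanol 30 min, stained overnight with 0.5% crystal violet and imaged.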

The target in test [7] is Casein kinase I isoform gamma-2 (Homo sapiens) (UniProt P78368). The test can be described thus: Inhibition of recombinant human CK1gamma2 (18 to end residues) at 1 uM using KRRRALS(p)VASLPGL as substrate measured after 40 mins in presence of [gamma33P]ATP by scintillation counting method relative to control.
Sequence of Casein kinase I isoform gamma-2 (Homo sapiens) (P78368 whole entry, looked up, canonical isoform): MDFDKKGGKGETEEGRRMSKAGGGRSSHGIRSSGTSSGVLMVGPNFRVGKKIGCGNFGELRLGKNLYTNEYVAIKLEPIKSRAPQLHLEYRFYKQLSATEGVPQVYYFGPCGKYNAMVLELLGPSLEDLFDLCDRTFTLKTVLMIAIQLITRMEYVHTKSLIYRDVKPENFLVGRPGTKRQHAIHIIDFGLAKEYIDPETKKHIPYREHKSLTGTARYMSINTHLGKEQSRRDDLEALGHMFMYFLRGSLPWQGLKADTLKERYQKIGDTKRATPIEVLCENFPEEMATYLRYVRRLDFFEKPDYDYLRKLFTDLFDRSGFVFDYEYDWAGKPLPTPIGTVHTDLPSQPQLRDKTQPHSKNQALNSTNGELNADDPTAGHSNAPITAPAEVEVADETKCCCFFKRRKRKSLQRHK
The test system of test [8] is Protein kinase C eta type (Homo sapiens), P24723 [UNDEFINED MUTATION]. The test can be described thus: Inhibition of recombinant human PKCeta V108L/G109R/L392Q mutant (2 to end residues) at 1 uM using ERMRPRKRQGSVRRRV as substrate measured after 40 mins in presence of [gamma33P]ATP by scintillation counting method relative to control.
Sequence of Protein kinase C eta type (Homo sapiens), P24723 [UNDEFINED MUTATION] (P24723 whole entry, looked up, stated change not applied): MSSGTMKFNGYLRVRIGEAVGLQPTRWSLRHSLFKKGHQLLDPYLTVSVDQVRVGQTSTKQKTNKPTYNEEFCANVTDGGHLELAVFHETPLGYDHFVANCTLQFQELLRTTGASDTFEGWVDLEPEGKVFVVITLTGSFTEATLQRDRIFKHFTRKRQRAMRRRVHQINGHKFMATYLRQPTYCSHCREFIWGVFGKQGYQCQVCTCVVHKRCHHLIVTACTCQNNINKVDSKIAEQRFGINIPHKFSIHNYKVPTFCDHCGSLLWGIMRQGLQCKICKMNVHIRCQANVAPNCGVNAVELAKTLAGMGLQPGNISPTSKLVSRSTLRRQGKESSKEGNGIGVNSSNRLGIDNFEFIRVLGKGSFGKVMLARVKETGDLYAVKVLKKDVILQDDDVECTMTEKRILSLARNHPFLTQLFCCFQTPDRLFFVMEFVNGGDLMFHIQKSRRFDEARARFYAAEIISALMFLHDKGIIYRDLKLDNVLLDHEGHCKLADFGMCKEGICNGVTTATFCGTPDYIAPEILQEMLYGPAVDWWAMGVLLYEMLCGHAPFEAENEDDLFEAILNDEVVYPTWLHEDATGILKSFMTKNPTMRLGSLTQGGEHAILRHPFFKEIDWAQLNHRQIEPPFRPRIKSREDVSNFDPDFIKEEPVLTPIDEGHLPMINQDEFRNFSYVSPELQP
Test [9] deals with Casein kinase II subunit alpha (Homo sapiens) (UniProt P68400). The test can be described thus: Inhibition of full length recombinant human CK2alpha1 at 1 uM using RRRDDDSDDD as substrate measured after 40 mins in presence of [gamma33P]ATP by scintillation counting method relative to control.
Sequence of Casein kinase II subunit alpha (Homo sapiens) (P68400 whole entry, looked up): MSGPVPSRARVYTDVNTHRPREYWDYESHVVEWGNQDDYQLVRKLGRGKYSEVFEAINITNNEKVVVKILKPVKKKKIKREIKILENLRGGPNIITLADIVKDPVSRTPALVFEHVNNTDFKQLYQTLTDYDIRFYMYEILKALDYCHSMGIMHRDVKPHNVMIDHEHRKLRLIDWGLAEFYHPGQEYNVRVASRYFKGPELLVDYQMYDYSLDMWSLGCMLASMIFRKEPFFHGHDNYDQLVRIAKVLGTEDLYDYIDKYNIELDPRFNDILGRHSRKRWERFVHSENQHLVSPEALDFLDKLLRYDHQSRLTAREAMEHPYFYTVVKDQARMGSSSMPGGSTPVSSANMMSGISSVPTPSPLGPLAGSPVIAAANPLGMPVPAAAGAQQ
The test system of test [10] is Tyrosine-protein kinase ABL1 (Homo sapiens), P00519 [M351T]. The test can be described thus: Inhibition of human ABL M351T mutant (27 to end residues) at 1 uM using EAIYAAPFAKKK as substrate measured after 40 mins in presence of [gamma33P]ATP by scintillation counting method relative to control. A digest of the protocol: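 Percent inhibition of kinase activity at a single compound concentration, measured by the outsourced Eurofins KinaseProfiler panel. Values are the mean of two independent experiments.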

The subject of test [11] is NCI-H1299. The test can be described thus: Antitumour activity against human H1299 cells xenografted in Balb/c mouse assessed as tumour weight at 80 mg/kg, po after 21 days by digital caliper method (reference value: 2.17 g). The class given is functional. A digest of the protocol: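 Female nude mice, 6-8 weeks old, injected subcutaneously with 1×10^6 H1299 cells (100 µL of a 1×10^7/mL suspension in serum-free medium). At 100-120 mm3, randomized into groups of 5. Dosed orally each day for 21 days with drug dissolved in DMSO, or with vehicle. Caliper measurements and body weight taken every other day. Volume = short²×long×0.5. Growth inhibition based on change in volume relative to vehicle. Tumours weighed at the end.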
In general terms: Xenograft models place foreign cells or tissue in a host animal.

Active and inactive are the calls of the source. The rule behind the calls is not given here.

The inhibition is the drop in the measured response relative to a control, in per cent. In the case of `CN(C)C(=O)c1cc2cnc(Nc3ccc(NC(=O)CCCCCCCN=C=S)cc3)nc2n1C1CCCC1`, the outcome in the test with NCI-H1299 [1] and with NCI-H1299 [4] was Active. Moreover, the inhibition in test [2] was 4%; in test [5] it was 9%; in [6], 43%; with A549, “Dose-dependent effect”; in test [7] it was 20%; in test [8], -3%. The inhibition in [9] was -5%; in test [10] it was 49%. Also, the viability at 0.25 µM in the test with NCI-H1299 [3] stood at 96.7%. Moreover, the Activity in the test on NCI-H1299 [11] was determined as 0.18 g.

(Values after ChEMBL document CHEMBL4376814, “Novel cyclin-dependent kinase 9 (CDK9) inhibitor with suppression of cancer stemness activity against non-small-cell lung cancer” (Eur J Med Chem, 2019).)
